Test results published in ChEMBL document CHEMBL1147099, “In vitro and in vivo antibacterial activities of heteroaryl isothiazolones against resistant gram-positive pathogens” (Antimicrob Agents Chemother, 2007).
Converted amounts (≈) assume the structure as drawn.

How the values were obtained:
Format in all cases: functional
Staphylococcus aureus [1] = assay: Effect on cellular viability of methicillin-sensitive Staphylococcus aureus ATCC 29213 by measuring the time required for recovery at 10 times MIC after 1 hr
How it was run: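 S. aureus in log phase, approximately 2–4 × 10^7 CFU/ml in CAMHB, was exposed to 10× MIC for 1 h at 35 to 37°C with shaking, then diluted 1:1,000 into prewarmed CAMHB. Viable counts were taken hourly for 4 to 8 h. PAE = T − C, the time to a 1-log10 rise, treated versus untreated. Mean of two independent experiments.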

Klebsiella pneumoniae = assay: Antibacterial activity against Klebsiella pneumoniae
How it was run: (§1)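 Aerobic isolates run by CLSI broth microdilution in cation-adjusted Mueller-Hinton II broth (streptococci plus 2–5% lysed horse blood), about 5 × 10^5 CFU/ml final; 24 h at 35–37°C aerobically; MIC read as lowest concentration without visible growth.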

Escherichia coli = assay: Antibacterial activity against Escherichia coli after 24 hrs by broth microdilution method
How it was run: (§2)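 CLSI broth microdilution in cation-adjusted Mueller-Hinton II broth, final inoculum about 5 × 10^5 CFU/ml for most strains; streptococci supplemented with 2–5% lysed horse blood, H. influenzae in Haemophilus test medium. Aerobic incubation at 35–37°C for 24 h; MIC = lowest concentration with no visible growth.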

Acinetobacter baumannii = assay: Antibacterial activity against Acinetobacter baumannii after 24 hrs by broth microdilution method; how it was run: as §2
Enterobacter sp. = assay: Antibacterial activity against Enterobacter sp.; how it was run: as §1
Haemophilus influenzae = assay: Antibacterial activity against Haemophilus influenzae after 24 hrs by broth microdilution method; how it was run: as §2
Moraxella catarrhalis = assay: Antibacterial activity against Moraxella catarrhalis after 24 hrs by broth microdilution method; how it was run: as §2
Pseudomonas aeruginosa = assay: Antibacterial activity against Pseudomonas aeruginosa after 24 hrs by broth microdilution method; how it was run: as §2
Legionella pneumophila = assay: Antibacterial activity against Legionella pneumophila after 24 hrs by broth microdilution method
Neisseria gonorrhoeae = assay: Antibacterial activity against Neisseria gonorrhoeae after 24 hrs by broth microdilution method; how it was run: as §2
Streptococcus viridans = assay: Antibacterial activity against Streptococcus viridans after 24 hrs by broth microdilution method; how it was run: as §2
Streptococcus pyogenes = assay: Antibacterial activity against Streptococcus pyogenes; how it was run: as §1
Staphylococcus aureus [2] = assay: Antibacterial activity against methicillin-susceptible Staphylococcus aureus after 24 hrs by broth microdilution method
How it was run: (§3)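 Broth microdilution per CLSI in cation-adjusted Mueller-Hinton II broth, final inoculum approximately 5 × 10^5 CFU/ml. Plates were incubated aerobically at 35 to 37°C for 24 h. MIC was the lowest concentration giving no visible growth. Reserpine, where used, was at a final concentration of 20 μg/ml.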

[3] = tested on: Mycoplasmoides pneumoniae; assay: Antibacterial activity against Mycoplasma pneumoniae after 24 hrs by broth microdilution method
Neisseria meningitidis = assay: Antibacterial activity against Neisseria meningitidis after 24 hrs by broth microdilution method; how it was run: as §2
Staphylococcus aureus [4] = assay: Antibacterial activity against methicillin-resistant Staphylococcus aureus after 24 hrs by broth microdilution method; how it was run: as §3
Streptococcus pneumoniae = assay: Antibacterial activity against Streptococcus pneumoniae by agar dilution method
Enterococcus faecalis = assay: Antibacterial activity against Enterococcus faecalis; how it was run: as §1
Enterococcus faecium = assay: Antibacterial activity against Enterococcus faecium; how it was run: as §1

`CCN1CC(C(=O)O)C(=O)c2cc(F)c(N3CCNCC3)cc21` (centres undefined) showed a Post anitbiotic effect (Staphylococcus aureus [1]) of 1.6 h.

Compound `CC1(C)S[C@@H]2[C@H](NC(=O)[C@H](N)c3ccccc3)C(=O)N2[C@H]1C(=O)O` [AMPICILLIN] has an MIC50 (Klebsiella pneumoniae) greater than 32 µg/mL, an MIC90 (Klebsiella pneumoniae) greater than 32 µg/mL and an MIC50 (Escherichia coli) of 4 µg/mL (≈ 11.4 µM). For the same compound, the MIC90 (Escherichia coli) was greater than 32 µg/mL, the MIC50 (Acinetobacter baumannii) was 16 µg/mL (≈ 45.8 µM) and the MIC90 (Acinetobacter baumannii) was greater than 32 µg/mL. For the same compound, the MIC50 (Enterobacter sp.) was greater than 32 µg/mL, the MIC90 (Enterobacter sp.) was greater than 32 µg/mL and the MIC50 (Haemophilus influenzae) was greater than 16 µg/mL. For the same compound, the MIC90 (Haemophilus influenzae) was greater than 16 µg/mL, the MIC50 (Moraxella catarrhalis) was 4 µg/mL (≈ 11.4 µM) and the MIC90 (Moraxella catarrhalis) was 8 µg/mL (≈ 22.9 µM). The MIC50 (Pseudomonas aeruginosa) was greater than 32 µg/mL and the MIC90 (Pseudomonas aeruginosa) was greater than 32 µg/mL.

`CC[C@H]1OC(=O)[C@H](C)[C@@H](O[C@H]2C[C@@](C)(OC)[C@@H](O)[C@H](C)O2)[C@H](C)[C@@H](O[C@@H]2O[C@H](C)C[C@H](N(C)C)[C@H]2O)[C@](C)(O)C[C@@H](C)CN(C)[C@H](C)[C@@H](O)[C@]1(C)O` [AZITHROMYCIN] showed an MIC (Legionella pneumophila) of 0.12 µg/mL (≈ 0.16 µM), an MIC50 (Neisseria gonorrhoeae) of 0.06 µg/mL (≈ 0.0801 µM) and an MIC90 (Neisseria gonorrhoeae) of 0.12 µg/mL (≈ 0.16 µM). For the same compound, the MIC50 (Streptococcus viridans) was 1 µg/mL (≈ 1.34 µM), the MIC90 (Streptococcus viridans) was 4 µg/mL (≈ 5.34 µM) and the MIC50 (Streptococcus pyogenes) was 0.12 µg/mL (≈ 0.16 µM). It also gave an MIC90 (Streptococcus pyogenes) greater than 8 µg/mL, an MIC50 (Staphylococcus aureus [2]) of 1 µg/mL (≈ 1.34 µM) and an MIC90 (Staphylococcus aureus [2]) greater than 8 µg/mL. It also gave an MIC [3] of no more than 0.004 µg/mL, an MIC50 (Neisseria meningitidis) of 0.5 µg/mL (≈ 0.668 µM) and an MIC90 (Neisseria meningitidis) of 1 µg/mL (≈ 1.34 µM). For the same compound, the MIC50 (Staphylococcus aureus [4]) was greater than 8 µg/mL, the MIC50 (Haemophilus influenzae) was 0.5 µg/mL (≈ 0.668 µM) and the MIC90 (Haemophilus influenzae) was 2 µg/mL (≈ 2.67 µM). It also gave an MIC50 (Moraxella catarrhalis) of 0.015 µg/mL (≈ 0.02 µM), an MIC90 (Moraxella catarrhalis) of 0.03 µg/mL (≈ 0.0401 µM) and an MIC50 (Streptococcus pneumoniae) of 4 µg/mL (≈ 5.34 µM). The MIC90 (Streptococcus pneumoniae) was greater than 8 µg/mL, the MIC50 (Enterococcus faecalis) was 4 µg/mL (≈ 5.34 µM) and the MIC90 (Enterococcus faecalis) was greater than 16 µg/mL. For the same compound, the MIC50 (Enterococcus faecium) was greater than 16 µg/mL and the MIC90 (Enterococcus faecium) was greater than 16 µg/mL.

`CO/N=C(\C(=O)N[C@@H]1C(=O)N2C(C(=O)[O-])=C(C[N+]3(C)CCCC3)CS[C@H]12)c1csc(N)n1` [CEFEPIME] gave an MIC50 (Klebsiella pneumoniae) of 0.5 µg/mL (≈ 1.04 µM), an MIC90 (Klebsiella pneumoniae) of 32 µg/mL (≈ 66.6 µM) and an MIC50 (Acinetobacter baumannii) of 2 µg/mL (≈ 4.16 µM). The MIC90 (Acinetobacter baumannii) was 32 µg/mL (≈ 66.6 µM), the MIC50 (Enterobacter sp.) was 0.06 µg/mL (≈ 0.125 µM) and the MIC90 (Enterobacter sp.) was 4 µg/mL (≈ 8.32 µM).
